The subject of one data set is Plasmodium falciparum. Briefly: Antimalarial activity against drug-sensitive ring-stage Plasmodium falciparum 3D7 infected in human O+ erythrocytes assessed as inhibition of parasite growth by [3H]hypoxanthine incorporation assay. The format is functional, organism-based.
The target of data set [1] is T1, Histone deacetylase (Plasmodium falciparum 3D7) (UniProt Q7K6A1).
T1 sequence (whole entry): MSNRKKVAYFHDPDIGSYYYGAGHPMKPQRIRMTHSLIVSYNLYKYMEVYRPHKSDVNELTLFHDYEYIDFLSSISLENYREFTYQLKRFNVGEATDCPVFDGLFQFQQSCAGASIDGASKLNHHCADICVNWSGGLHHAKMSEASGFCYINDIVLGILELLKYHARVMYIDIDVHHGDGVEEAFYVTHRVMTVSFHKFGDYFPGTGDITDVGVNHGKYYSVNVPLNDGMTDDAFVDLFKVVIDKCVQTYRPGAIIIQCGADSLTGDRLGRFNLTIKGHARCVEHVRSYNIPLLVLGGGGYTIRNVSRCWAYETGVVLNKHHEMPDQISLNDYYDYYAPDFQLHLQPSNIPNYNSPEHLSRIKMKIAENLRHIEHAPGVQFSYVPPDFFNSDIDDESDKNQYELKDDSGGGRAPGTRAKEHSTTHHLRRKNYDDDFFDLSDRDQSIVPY
Description: Inhibition of trophozoite stage of Plasmodium falciparum 3D7 HDAC1 in infected-human erythrocytes assessed as histone H4 hyperacetylation at 20 to 100 nM after 3.5 hrs by Western blot analysis. The format is cell-based. A digest of the protocol:
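P. falciparum 3D7-infected erythrocytes exposed to 20 and 100 nM compound for 3.5 h. Vehicle controls (0.1% DMSO) sampled at start and at 3.5 h. Total protein extracted and run on 15% SDS–PAGE. Histone H4 hyperacetylation read by Western blot with polyclonal anti-tetra-acetyl histone H4 antiserum. Loading checked by Coomassie staining of a matched gel.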
(Immunoblotting shows a protein as a band on a membrane.)

Data set [2] can be described thus: Selectivity index, ratio of IC50 for human HeLa cells to IC50 for drug-sensitive ring-stage Plasmodium falciparum 3D7. As to conditions: read-out: Selectivity Index. Type of data set: toxicity, cell-based.
In another data set the test system is NFF. Description: Cytotoxicity against human NFF after 96 hrs by sulforhodamine B assay. The format is cell-based. In general terms: The SRB assay estimates cell density from bound dye.
A short description of data set [3]: Selectivity index, ratio of IC50 for human NFF to IC50 for drug-sensitive ring-stage Plasmodium falciparum 3D7. The method in brief:
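Ratio computed as NFF IC50 divided by 3D7 IC50. Each IC50 is the mean of three experiments.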

In data set [4] the target is T1, Histone deacetylase (Plasmodium falciparum 3D7). Briefly: (§1) Inhibition of Plasmodium falciparum 3D7 HDAC1 in infected-human erythrocytes assessed as histone H4 hyperacetylation after 1.5 hrs by SDS-PAGE analysis. The format is cell-based.
In another data set the target is T2, Histone deacetylase (Plasmodium falciparum 3D7, UniProt Q7K6A1).
T2 sequence (Q7K6A1 whole entry): T1 sequence (whole entry)
Described as §1. Type of data set: cell-based.

From ChEMBL document CHEMBL1287677, “Antimalarial histone deacetylase inhibitors containing cinnamate or NSAID components” (Bioorg Med Chem Lett, 2010) come the findings set out here.

Structures are written as SMILES. The source made the active and inactive calls. The rule behind the calls is not given here.

In the case of `O=C(/C=C/c1ccc(OC/C=C/c2ccccc2)cc1)N[C@@H](CCCCCC(=O)NO)C(=O)Nc1cccc2cccnc12`, in the data set with Plasmodium falciparum, the IC50 (as a rule, the concentration that inhibits the measured activity by half) turned out to be 453 nM and the IC90 (commonly the point of the concentration-response curve where the effect stands at 90%) was found to be 827 nM.
The like results for `Cc1ccc(C(=O)c2ccc(CC(=O)N[C@@H](CCCCCC(=O)NO)C(=O)Nc3cccc4cccnc34)n2C)cc1` were, in that order, 47 nM and 102 nM.
For `O=C(/C=C/c1ccc(Oc2ccccc2)cc1)N[C@@H](CCCCCC(=O)NO)C(=O)Nc1cccc2cccnc12`, the IC50 in the data set with Plasmodium falciparum was determined as 156 nM.
Still for that read-out and setting: the figure for `COc1ccc(CCNC(=O)[C@H](CCCCCC(=O)NO)NC(=O)c2ccc(N(C)C)cc2)cc1OC` is 101 nM.
On to `CN(C)c1ccc(C(=O)N[C@@H](CCCCCC(=O)NO)C(=O)Nc2ccccc2Cc2ccccc2)cc1`, for which, in the data set on Plasmodium falciparum, the IC50 was 5 nM. In data set [1], the inhibition entry is “Active”.
As to `CC(C)c1ccc(NC(=O)[C@H](CCCCCC(=O)NO)NC(=O)c2ccc(N(C)C)cc2)cc1`, the IC50 with Plasmodium falciparum was 22 nM.
Turning to `CC1=C(CC(=O)N[C@@H](CCCCCC(=O)NO)C(=O)Nc2cccc3cccnc23)c2cc(F)ccc2C1=Cc1ccc(S(C)=O)cc1` (stereo partly specified), in the data set on Plasmodium falciparum, the IC50 came out at 35 nM and the 90% effect concentration (IC90) was 35 nM.
`O=C(CCCCC[C@H](NC(=O)Cc1ccccc1Nc1c(Cl)cccc1Cl)C(=O)Nc1cccc2cccnc12)NO`: in the data set on Plasmodium falciparum, the IC50 came out at 65 nM and the IC90 is 119 nM.
Take `O=C(CCCCC[C@H](NC(=O)c1ccccc1O)C(=O)Nc1cccc2cccnc12)NO`: in the data set on Plasmodium falciparum, the IC50 was found to be 115 nM and the IC90 was 214 nM.
Consider `COc1ccc2[nH]c(C)c(CC(=O)N[C@@H](CCCCCC(=O)NO)C(=O)Nc3cccc4cccnc34)c2c1`, for which, in the data set on Plasmodium falciparum, the IC50 is 13 nM and the IC90 was determined as 22 nM. Further, the selectivity ratio in data set [2] was determined as 17. This compound displayed an IC50 in the data set with NFF of 260 nM. The “Selectivity Index” value in data set [3] was 20. The inhibition entry in data set [1] is “Active”.
As for `CCCCOc1ccc(/C=C/C(=O)N[C@@H](CCCCCC(=O)NO)C(=O)Nc2cccc3cccnc23)cc1`, in the data set with Plasmodium falciparum, the IC50 stood at 184 nM and the IC90 was 373 nM.
As for `C[C@@H]1CC[C@H]2[C@@H](C)C(=O)O[C@@H]3O[C@@]4(C)CC[C@@H]1[C@]32OO4`, the inhibition result in data set [1] was “inactive”.
On to `CC(C(=O)N[C@@H](CCCCCC(=O)NO)C(=O)Nc1cccc2cccnc12)c1ccc(-c2ccccc2)c(F)c1` (stereo partly specified), for which, in the data set with Plasmodium falciparum, the IC50 came to 42 nM and the IC90 was determined as 76 nM.
As for `O=C(CCCCC[C@H](NC(=O)c1cc2ccccc2[nH]1)C(=O)Nc1cccc2cccnc12)NO`, in data set [4], the inhibition entry is “Dose-dependent effect”. The IC50 on Histone deacetylase came out at 78 nM.
Take `COc1ccc2cc([C@H](C)C(=O)N[C@@H](CCCCCC(=O)NO)C(=O)Nc3cccc4cccnc34)ccc2c1`: in the data set on Plasmodium falciparum, the IC50 is 14 nM and the IC90 was found to be 24 nM. Further, the selectivity ratio in data set [2] amounted to 17. In the data set with NFF, this compound had an IC50 of 169 nM. Moreover, the “Selectivity Index” value in data set [3] came out at 12. For the same compound, the inhibition entry in data set [1] was “Active”.
Consider `CN(C)c1ccc(C(=O)N[C@@H](CCCCCC(=O)NO)C(=O)Nc2cccc3cccnc23)cc1`, for which the selectivity ratio in data set [2] was 17. Also, the “Selectivity Index” value in data set [3] is listed as 30.
As for `O=C(/C=C/c1cccc(Br)c1)N[C@@H](CCCCCC(=O)NO)C(=O)Nc1cccc2cccnc12`, in the data set on Plasmodium falciparum, the IC50 came out at 50 nM.
Consider `O=C(/C=C/c1ccc(OCc2ccc(Br)cc2)cc1)N[C@@H](CCCCCC(=O)NO)C(=O)Nc1cccc2cccnc12`, for which, in the data set on Plasmodium falciparum, the IC50 was 357 nM and the IC90 turned out to be 687 nM.
On to `Cc1ccc(COc2ccc(/C=C/C(=O)N[C@@H](CCCCCC(=O)NO)C(=O)Nc3cccc4cccnc34)cc2)cc1`, for which, in the data set on Plasmodium falciparum, the IC50 stood at 153 nM and the concentration for an effect of 90% (IC90) worked out at 375 nM.
The like results for `CC(C)CCOc1ccc(/C=C/C(=O)N[C@@H](CCCCCC(=O)NO)C(=O)Nc2cccc3cccnc23)cc1` were, in that order, 217 nM and 536 nM.
The corresponding values for `Cc1cccc(Nc2ccccc2C(=O)N[C@@H](CCCCCC(=O)NO)C(=O)Nc2cccc3cccnc23)c1C` are 51 nM and 89 nM.
`COc1cc(/C=C/C(=O)N[C@@H](CCCCCC(=O)NO)C(=O)Nc2cccc3cccnc23)cc(OC)c1OC`: the IC50 in the data set with Plasmodium falciparum came out at 52 nM.
In the case of `CC(C)CCOc1cccc(/C=C/C(=O)N[C@@H](CCCCCC(=O)NO)C(=O)Nc2cccc3cccnc23)c1`, in the data set with Plasmodium falciparum, the IC50 was above 1000 nM and the IC90 was above 1000 nM.
`COc1cc(/C=C/C(=O)N[C@@H](CCCCCC(=O)NO)C(=O)Nc2cccc3cccnc23)cc(OC)c1O`: in the data set on Plasmodium falciparum, the IC50 worked out at 14 nM and the IC90 was 26 nM.
Consider `O=C(/C=C/c1ccco1)N[C@@H](CCCCCC(=O)NO)C(=O)Nc1cccc2cccnc12`, for which, in the data set with Plasmodium falciparum, the IC50 was determined as 15 nM and the concentration for an effect of 90% (IC90) amounted to 27 nM.
With `O=C(/C=C/c1ccccc1)N[C@@H](CCCCCC(=O)NO)C(=O)Nc1cccc2cccnc12`, the inhibition result in data set [4] was “Dose-dependent effect”. The IC50 at Histone deacetylase stood at 87 nM.
Regarding `CC(C(=O)N[C@@H](CCCCCC(=O)NO)C(=O)Nc1cccc2cccnc12)c1ccc(N2Cc3ccccc3C2=O)cc1` (stereo partly specified), in the data set on Plasmodium falciparum, the IC50 is 32 nM and the IC90 is 65 nM.
As to `CN(C)c1ccc(C(=O)N[C@@H](CCCCCC(=O)NO)C(=O)Nc2cccc3ccccc23)cc1`, the IC50 in the data set with Plasmodium falciparum amounted to 21 nM.
With `COc1ccc(/C=C/C(=O)N[C@@H](CCCCCC(=O)NO)C(=O)Nc2cccc3cccnc23)cc1OC`, in the data set with Plasmodium falciparum, the IC50 worked out at 34 nM and the IC90 worked out at 61 nM.
`O=C(/C=C/c1cccc(OC/C=C/c2ccccc2)c1)N[C@@H](CCCCCC(=O)NO)C(=O)Nc1cccc2cccnc12`: in the data set with Plasmodium falciparum, the half-maximal inhibitory concentration (IC50) stood at 400 nM and the IC90 worked out at 805 nM.
